Neddyl block: inhibitors of cullin neddylation, primary screen, biochemical, TR-FRET, uHTS, NAE and Ubc12 | NEDD8-conjugating enzyme Ubc12 (Homo sapiens) + NEDD8-activating enzyme E1 regulatory … | inhibition, % at 25 µM | 360,000 tested, 0.58% active; in the data active = inhibition above about 36%
PfG6PD inh: PfG6PD enzyme inhibitors, primary screen, biochemical, fluorescence intensity, uHTS; inhibition, % at 20 µM; 350,000 tested, 0.78% active; AID 504690, 2011; glucose-6-phosphate dehydrogenase-6-phosphogluconolactonase (Plasmodium falciparum 3D7); PfGluPho enzyme, NADPH resazurin-diaphorase fluorescence;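 active = inhibition reaching at least a set limit at 20 µM in the primary screen, cut at about 59% in these data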
HKDC1 inhibitor: HKDC1 hexokinase inhibitors, primary screen, biochemical, fluorescence, uHTS. Q2TB90. recombinant HKDC1, G6PDH/diaphorase resazurin coupled fluorescence. inhibition, % at 20 µM. 340,000 tested, 0.16% active. AID 493160, 2011;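 active = inhibition above about 35% when tested at 20 µM, limit read from the data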
Target sequence (Q2TB90 whole entry, looked up): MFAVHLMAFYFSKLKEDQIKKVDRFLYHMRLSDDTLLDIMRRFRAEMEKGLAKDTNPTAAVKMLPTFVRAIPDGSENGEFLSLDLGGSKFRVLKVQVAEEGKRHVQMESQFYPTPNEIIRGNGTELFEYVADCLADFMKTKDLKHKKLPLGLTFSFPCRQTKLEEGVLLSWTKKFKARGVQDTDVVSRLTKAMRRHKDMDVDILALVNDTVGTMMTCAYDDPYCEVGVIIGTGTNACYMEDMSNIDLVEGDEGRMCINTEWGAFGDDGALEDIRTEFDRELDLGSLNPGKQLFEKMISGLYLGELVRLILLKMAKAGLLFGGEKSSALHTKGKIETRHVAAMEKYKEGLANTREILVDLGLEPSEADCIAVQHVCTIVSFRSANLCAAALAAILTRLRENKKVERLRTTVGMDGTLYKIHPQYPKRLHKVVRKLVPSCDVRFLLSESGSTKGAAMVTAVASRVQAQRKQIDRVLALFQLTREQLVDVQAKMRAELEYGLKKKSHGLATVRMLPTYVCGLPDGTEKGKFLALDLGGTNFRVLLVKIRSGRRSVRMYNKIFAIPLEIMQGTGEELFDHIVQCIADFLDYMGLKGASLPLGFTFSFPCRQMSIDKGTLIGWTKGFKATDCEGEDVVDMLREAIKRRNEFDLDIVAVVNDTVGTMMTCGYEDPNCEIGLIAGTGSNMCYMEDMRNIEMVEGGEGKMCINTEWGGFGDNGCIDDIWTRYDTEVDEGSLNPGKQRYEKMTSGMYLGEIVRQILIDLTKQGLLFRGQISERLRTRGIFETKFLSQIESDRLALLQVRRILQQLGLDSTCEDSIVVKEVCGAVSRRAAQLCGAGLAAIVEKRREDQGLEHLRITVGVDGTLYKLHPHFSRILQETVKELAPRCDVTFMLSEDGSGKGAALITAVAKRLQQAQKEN
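Test system: Recombinant HKDC1 (HK5) hexokinase enzyme, produced in-house | Input: HKDC1 at 5 µg/mL | Buffer or medium: Tris pH 8.0 buffer with MgCl2, Tween-20, BSA, BME | Schedule: 90 min reaction incubation at room temperature, dark | Technique: Resazurin-to-resorufin fluorescence via G6PDH and diaphorase coupling, 525/613 nm | Controls: DMSO wells with and without enzyme mix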
M18AAP inhibitor: PfM18AAP inhibitors, malaria aminopeptidase, primary screen, biochemical, QFRET, recombinant enzyme; AID 1822, 2009; 290,000 tested, 1.2% active; H-Glu-NHMec fluorogenic cleavage; inhibition, % at 7.35 µM;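 active = inhibition above the campaign mean inhibition over all tested compounds plus 3 SD, cut at about 28% in these data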
PfG6PD confirm: PfG6PD inhibitors, hit retest, confirmation, biochemical, fluorescence intensity, single concentration. shares compounds with PfG6PD inh. recombinant PfGluPho, NADPH-diaphorase-resazurin fluorescence. inhibition, % at 20 µM. 2,400 tested, 34% active. AID 504753, 2011;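 active = inhibition of at least 50% at 20 µM in any single replicate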
Diaphorase 10uM: diaphorase inhibitors and chemical oxidizers, confirmation, counter-screen for P. falciparum G6PD inhibitor project, biochemical, fluorescence intensity, 10 µM NADPH | diaphorase-coupled resazurin reduction, NADPH 10 uM | AID 504862, 2011 | inhibition, % at 20 µM | shares compounds with PfG6PD inh | 820 tested, 39% active;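 active = average inhibition reaching 50% or more with the compound at 20 µM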;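 note: resorufin red fluorescence formed as diaphorase reduces resazurin using NADPH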
Diaph ctr 30uM: diaphorase inhibitors and chemical oxidizers, confirmation, counter-screen for P. falciparum G6PD inhibitor project, biochemical, fluorescence intensity, 30 µM NADPH; AID 504863, 2011; Diaphorase/resazurin coupled assay, resorufin fluorescence; shares compounds with PfG6PD inh; inhibition, % at 20 µM; 820 tested, 29% active;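 active = inhibition averaging 50% or more, tested at 20 µM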
Each line names hits and unclear results; the compound was inactive in the other large screens (follow-up assays come after a bar, where shown). The list is not random: actives were taken first. Their share in the collection is about 2.2%.

C(=Cc1c[nH]c2ccccc12)c1nccc2ccccc12	PfG6PD inh 65 (no result: M18AAP inhibitor) | PfG6PD confirm inactive
Cc1ccc(S(=O)(=O)Nc2ccccc2N2CCOCC2)cc1	PfG6PD inh 62 | PfG6PD confirm inactive
CC(C)(C)OC(=O)C[C@@H]1C/C=C\C[C@H](CC(=O)NCCO)C(=O)NC[C@H](c2ccccc2)OC1=O	none (no result: M18AAP inhibitor)
FC(F)(F)c1cc(CCN2CCNC[C@@H]2c2ccccc2)cc(C(F)(F)F)c1	none (no result: M18AAP inhibitor)
COc1ccc(-c2cc(C(=O)N/N=C/c3ccc4c(c3)OCO4)c3ccccc3n2)c(OC)c1	none (not shown: Neddyl block)
CCCc1cc(C(=O)Nc2ccc(OC)cc2[N+](=O)[O-])cs1	none
CCOC(=O)c1c(NC(=O)/C=C/c2ccc(C)o2)sc(C)c1C	none
COc1ccc(Nc2nc(C)c(-c3ccccc3)s2)cc1	PfG6PD inh 76 | PfG6PD confirm inactive
Cc1ccc(/C=C/C(=O)N2CC(C)CC(C)C2)o1 (stereo not given)	PfG6PD inh 72 | PfG6PD confirm inactive
COc1ccc(/C=N/NC(=O)c2c(-c3ccccc3)noc2C)cc1	none
O=S(=O)(Oc1ccccc1/C=N/n1cnnc1)c1ccccc1	PfG6PD inh 96 | PfG6PD confirm 81 | Diaphorase 10uM 81 | Diaph ctr 30uM 63
c1ccc(Cc2nn3c(COc4ccccc4)nnc3s2)cc1	PfG6PD inh 63 | PfG6PD confirm inactive
CCOCCCNC(=O)/C(C#N)=C/c1ccc([N+](=O)[O-])o1	PfG6PD inh 84 | PfG6PD confirm 74 | Diaphorase 10uM 63 | Diaph ctr 30uM 71
Cc1ccc(S(=O)(=O)Nc2ccccc2-c2ccccc2)cc1	PfG6PD inh 76 | PfG6PD confirm inactive
Cc1nc2ccccn2c1-c1ccnn1S(=O)(=O)c1ccc(F)cc1	PfG6PD inh 77 | PfG6PD confirm 56 | Diaphorase 10uM inactive | Diaph ctr 30uM 59
COc1cc(CNc2ccc3[nH]c(=O)[nH]c3c2)ccc1OCc1ccc(Cl)cc1	PfG6PD inh 63 | PfG6PD confirm inactive
O=C(C1=C[C@@H](c2ccc3c(c2)OCO3)C[C@@H](OCc2ccc(CO)cc2)O1)N1CCOCC1	none
CCCCn1c(N)c(N(CC(C)C)C(=O)Cc2ccc3c(c2)OCCO3)c(=O)[nH]c1=O	none (no result: M18AAP inhibitor)
COc1ccc2c(c1)CCc1cc(C(=O)N3CCN(c4ccc(N5CCOCC5)nn4)CC3)sc1-2	PfG6PD inh 77 (not shown: Neddyl block) | PfG6PD confirm inactive
COc1ccc(CCN2CC(C(=O)Nc3ccc(S(C)(=O)=O)cc3)CC2=O)cc1OC (stereo not given)	none (no result: M18AAP inhibitor)
CCc1ccc(NC(=O)c2c(Cl)nc(C)c(Cl)c2C)cc1	PfG6PD inh 84.2 | PfG6PD confirm inactive
Cc1cc(OCC(=O)N(Cc2ccccc2)C2CCS(=O)(=O)C2)ccc1Cl (stereo not given)	none
S=C(NCc1ccco1)NCc1ccco1	PfG6PD inh 79 (no result: M18AAP inhibitor) | PfG6PD confirm inactive
Cc1noc(C)c1CSCC(=O)Nc1nc(-c2ccc(F)c(F)c2)cs1	none (no result: M18AAP inhibitor)
OCC(Cc1ccccc1)Nc1c2ccccc2nc2ccccc12 (stereo not given)	Neddyl block 43.5
COC(=O)C1(C(=O)OC)c2ccccc2CN(S(=O)(=O)c2ccc(C)cc2)C1CC(C)=O (stereo not given)	none (no result: PfG6PD inh, HKDC1 inhibitor, M18AAP inhibitor)
NS(=O)(=O)c1ccc(O)c(NC(=O)c2ccc([N+](=O)[O-])o2)c1	PfG6PD inh 78 | PfG6PD confirm inactive
O=c1c(Br)ccc(Br)cc1Br	PfG6PD inh 65.8 (no result: M18AAP inhibitor) | PfG6PD confirm inactive
Cc1ccccc1NC(=O)c1c(Cl)nc(C)c(Cl)c1C	none
CCOC(=O)CN1NC2(CCCCC2)NC1=S	none
Nc1ccc(N2CCCCC2)c(S(=O)(=O)Nc2ccccc2Cl)c1	none
COc1cccc(CNc2ccc3[nH]c(=O)[nH]c3c2)c1OCc1ccccc1Cl	PfG6PD inh 65 | PfG6PD confirm 50 | Diaphorase 10uM inactive | Diaph ctr 30uM inactive
CCOc1ccc(N=C2NN=C(c3cc(C)n(CC4CCCO4)c3C)CS2)cc1 (stereo not given)	none
CCOc1ccc(-c2c(C(=O)N/N=C/c3ccc(C)s3)nnn2-c2nonc2N)cc1	none
COc1cccc(NC(=O)CNC(=O)Cn2cnc3sc(C)c(C)c3c2=O)c1	none
CCCN(CC(=O)Nc1ccccc1OC)C(=O)Cn1c(=O)oc2ccccc21	none (no result: M18AAP inhibitor)
Cc1cccc(N2CC(C(=O)Nc3nnc(SCC(=O)N4CCOCC4)s3)CC2=O)c1 (stereo not given)	none
[O-][N+]1=c2ccc(Nc3ccccc3)cc2=NC12CCCCC2	PfG6PD inh 61 | PfG6PD confirm inactive
O=C(COc1cccc(F)c1)Nc1nc(-c2ccccn2)cs1	PfG6PD inh 62 (no result: HKDC1 inhibitor, M18AAP inhibitor) | PfG6PD confirm inactive
Cc1c(/C=C/C(=O)c2ccc(C(C)C)cc2)cnn1C	PfG6PD inh 68 | PfG6PD confirm inactive
Cc1ccc(S(=O)(=O)N2CCN(CCOc3cccc(C)c3)CC2)cc1	none (no result: M18AAP inhibitor)
Cc1onc(-c2ccccc2)c1C(=O)N/N=C/c1ccccc1OC(C)C	PfG6PD inh 117 | PfG6PD confirm 85 | Diaphorase 10uM 76 | Diaph ctr 30uM 50
COc1ccc(CN(CC(=O)NC(C)C)C(=O)CCC(=O)Nc2nccs2)cc1	none
CN1CCN(C(=O)c2cc(Br)cn2C)CC1	none
Cc1cc(C)n(Cc2ccc(Cl)cc2Cl)c(=O)c1S(=O)(=O)c1ccccc1	PfG6PD inh 70.9 | PfG6PD confirm inactive
Cc1ccc(C2C(C#N)=C(N)SC(N)=C2C#N)c(C)c1	none
O=C(O)c1ccccc1C(=O)c1ccc2c(c1)N(Cc1cccc(F)c1)C(=O)CO2	PfG6PD inh 93 | PfG6PD confirm 58 | Diaphorase 10uM 58 | Diaph ctr 30uM 52
CCn1c2ccccc2nc2cc3c(cc21)c(Cl)c(=O)c1ccccc13	PfG6PD inh 93.8 (no result: HKDC1 inhibitor, M18AAP inhibitor) | PfG6PD confirm inactive
Cc1c(C(=O)NN2CCOCC2)oc2ccccc12	none
FC(F)(F)c1cc(CO[C@@H]2CCCN[C@@H]2c2ccccc2)cc(C(F)(F)F)c1	PfG6PD inh 66.6 (no result: M18AAP inhibitor) | PfG6PD confirm inactive
Cc1cccc(C)c1NC(=O)CSc1nnc(-c2ccco2)c(-c2ccco2)n1	PfG6PD inh 63 | PfG6PD confirm inactive
CC(=O)C1=C(c2ccccc2)NC(=O)NC1c1ccc2c(c1)OCO2 (stereo not given)	none
COC(=O)c1c(NC(=O)c2ccc(C)cc2)csc1C	none
